Activity calls are given as the source filed them. No cut-off for these calls is given here.

The IC50 is the concentration that inhibits the measured activity by half. Broadly, the EC50 is the concentration giving half of the maximal effect.

For series [1], the target named is T1, Tyrosine-protein phosphatase non-receptor type 1 (Homo sapiens, UniProt P18031).
T1 sequence (P18031 whole entry): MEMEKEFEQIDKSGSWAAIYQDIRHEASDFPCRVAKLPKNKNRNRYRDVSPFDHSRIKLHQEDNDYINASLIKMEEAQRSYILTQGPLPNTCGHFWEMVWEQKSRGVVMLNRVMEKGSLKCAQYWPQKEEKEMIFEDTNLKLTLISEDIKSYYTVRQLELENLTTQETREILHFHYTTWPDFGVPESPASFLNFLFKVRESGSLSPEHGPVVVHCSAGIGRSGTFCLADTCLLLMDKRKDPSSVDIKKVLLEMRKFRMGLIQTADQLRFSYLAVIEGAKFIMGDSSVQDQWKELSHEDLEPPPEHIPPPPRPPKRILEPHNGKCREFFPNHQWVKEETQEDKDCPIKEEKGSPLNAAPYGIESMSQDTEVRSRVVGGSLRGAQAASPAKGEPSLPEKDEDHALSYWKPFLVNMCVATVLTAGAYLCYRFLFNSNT
Nature of the series: Inhibition of PTP1B expressed in Escherichia coli assessed as p-nitrophenol release from pNPP substrate preincubated for 10 mins. The procedure, abridged:
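IC50 values against the PTP panel, with enzymes prepared as described in the supplementary material. Values are means ± SD of two or more experiments.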

Series [2] deals with T2, Peroxisome proliferator-activated receptor gamma (Homo sapiens) (UniProt P37231).
T2 sequence (whole entry): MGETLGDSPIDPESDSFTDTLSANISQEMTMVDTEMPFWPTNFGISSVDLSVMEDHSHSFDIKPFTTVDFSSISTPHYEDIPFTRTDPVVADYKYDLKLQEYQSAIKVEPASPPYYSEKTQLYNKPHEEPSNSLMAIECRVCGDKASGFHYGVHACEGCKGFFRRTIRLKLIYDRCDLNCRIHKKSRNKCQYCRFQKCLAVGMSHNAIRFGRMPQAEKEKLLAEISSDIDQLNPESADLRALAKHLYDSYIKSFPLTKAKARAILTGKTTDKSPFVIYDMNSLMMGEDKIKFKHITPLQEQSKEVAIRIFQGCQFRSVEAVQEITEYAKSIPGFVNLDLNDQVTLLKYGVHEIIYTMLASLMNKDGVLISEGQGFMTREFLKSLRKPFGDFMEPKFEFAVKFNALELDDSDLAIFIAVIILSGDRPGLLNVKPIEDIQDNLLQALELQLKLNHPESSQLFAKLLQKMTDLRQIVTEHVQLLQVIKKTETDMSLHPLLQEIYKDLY
Nature of the series: Agonist activity at PPARgamma expressed in HepG2 cells co-expressing PPRE assessed as concentration required for maximal activation after 24 hrs by luciferase reporter gene assay. Type of series: functional, cell-based. A general note: Reporter assays use an easily measured gene product as a stand-in for the process of interest.

In series [3] the target is T3, Peroxisome proliferator-activated receptor gamma (Homo sapiens, UniProt P37231).
T3 sequence (P37231 whole entry): T2 sequence (whole entry)
As to the kind of experiment: Agonist activity at PPARgamma expressed in HepG2 cells co-expressing PPRE assessed as transcriptional activation after 24 hrs by luciferase reporter gene assay. The format is functional, cell-based. The procedure, abridged:
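HepG2 cells were transfected with a PPRE-driven luciferase reporter plus CMV-βGal. The basic luciferase reporter without a PPRE site served as the negative control. Compounds were added 6 h after transfection. Cells were lysed 24 h later. Luciferase activity was read on a luminometer and normalized to β-galactosidase for transfection efficiency. Two independent experiments; error as SEM.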

The test system of series [4] is Mus musculus. As to the kind of experiment: Antiobesity activity in high fat diet-fed diabetic C57BL/6J Jms Slc mouse model assessed as reduction in body weight at 2.6 mg/day administered with food for 4 weeks. The format is functional. The procedure, abridged: (§1)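 DIO male C57BL/6J Jms Slc mice were fed a 45%-fat HFD for 8 wk, then HFD with 0.1% w/w compound in feed (about 2.6 mg/day/mouse) for 4 wk. A 10%-fat LFD lean group ran throughout. Measures were weight gain, feed efficiency (weight gain/kcal ×100), and epididymal and retroperitoneal fat pad weights. n = 8/group; mean ± SEM; one-way ANOVA.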

In series [5] the test system is Mus musculus. Nature of the series: Antiobesity activity in high fat diet-fed diabetic C57BL/6J Jms Slc mouse model assessed as weight gain/kcal at 2.6 mg/day administered with food for 4 weeks. Type of series: functional. The procedure, abridged:
as §1

Series [6] relates to Mus musculus. Nature of the series: Antiobesity activity in high fat diet-fed diabetic C57BL/6J Jms Slc mouse model assessed as decrease in epididymal fat at 2.6 mg/day administered with food for 4 weeks. The format is functional. The procedure, abridged: as §1
Series [7] relates to Mus musculus. As to the kind of experiment: Antiobesity activity in high fat diet-fed diabetic C57BL/6J Jms Slc mouse model assessed as decrease in retroperitoneal fat at 2.6 mg/day administered with food for 4 weeks. The format is functional. The procedure, abridged: as §1
For series [8], the system named is Mus musculus. As to the kind of experiment: Antiobesity activity in high fat diet-fed diabetic C57BL/6J Jms Slc mouse model assessed as decrease in total cholesterol level in serum at 2.6 mg/day administered with food for 4 weeks. The format is functional. The procedure, abridged:
(§2)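 DIO mice were fed HFD for 8 wk, then HFD containing 0.1% w/w compound (about 2.6 mg/day/mouse) for 4 wk. At the end of feeding, mice were deprived of food overnight. Serum total cholesterol, triglyceride and NEFA were then measured. Values are mean ± SEM.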

The test system of series [9] is Mus musculus. As to the kind of experiment: Antiobesity activity in high fat diet-fed diabetic C57BL/6J Jms Slc mouse model assessed as decrease in serum triglyceride level at 2.6 mg/day administered with food for 4 weeks. The format is functional. The procedure, abridged: as §2
The test system of series [10] is Mus musculus. Nature of the series: Antiobesity activity in high fat diet-fed diabetic C57BL/6J Jms Slc mouse model assessed as decrease in non-esterified free fatty acid level in serum at 2.6 mg/day administered with food for 4 weeks. The format is functional. The procedure, abridged: as §2
Series [11] concerns Mus musculus. As to the kind of experiment: Antidiabetic activity in high fat diet-fed diabetic C57BL/6J Jms Slc mouse model assessed as normalization of blood glucose level at 2.6 mg/day administered with food for 4 weeks measured 60 mins after last dose by glucose tolerance test. Type of series: functional, organism-based. The procedure, abridged:
(§3)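 Mice were male C57BL/6J Jms Slc, 5 wk old after 1 wk acclimatization. They were fed a 45%-fat HFD for 8 wk, then HFD with compound mixed in (1.0 g/kg diet, about 2.6 mg/day/mouse, 78 mg/day/kg) for 4 wk. Each mouse was fasted 6 h from the start of the light cycle and fasting glucose was measured. Glucose 1.0 g/kg was then given i.p., with readings at 60 and 90 min.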

For series [12], the system named is Mus musculus. As to the kind of experiment: Antidiabetic activity in high fat diet-fed diabetic C57BL/6J Jms Slc mouse model assessed as normalization of blood glucose level at 2.6 mg/day administered with food for 4 weeks measured 90 mins after last dose by glucose tolerance test. The format is functional, organism-based. The procedure, abridged: as §3
Series [13] addresses T4, Tyrosine-protein phosphatase non-receptor type 1 (Homo sapiens) (UniProt P18031).
T4 sequence (whole entry): T1 sequence (P18031 whole entry)
As to the kind of experiment: Competitive inhibition of PTP1B expressed in Escherichia coli.

For series [14], the system named is Mus musculus. As to the kind of experiment: Toxicity in high fat diet-fed diabetic C57BL/6J Jms Slc mouse model assessed as dark-brownish spots in liver at 4.8 mg/day administered with food for 4 weeks. Conditions: in vivo, po, 672 h.

In the case of `O=C1NC(=O)/C(=C/c2ccc(OCc3ccc(C(F)(F)F)cc3)cc2OCc2ccc(C(F)(F)F)cc2)S1`, the concentration for half-maximal inhibition (IC50) in series [1] worked out at 9 µM.

As to `O=C1NC(=O)/C(=C/c2ccc(OCc3ccc(NC(=O)c4cccc(C(F)(F)F)c4)cc3)cc2OCc2ccc(C(F)(F)F)cc2)S1`, the IC50 in [1] amounted to 6 µM.

For the molecule `O=C1NC(=O)/C(=C/c2ccc(OCc3cccnc3)cc2OCc2ccc(C(F)(F)F)cc2)S1`, the half-inhibitory concentration (IC50) in series [1] is 12 µM.

Turning to `O=C1NC(=O)/C(=C/c2ccc(OCc3ccc(S(=O)(=O)N4CCOCC4)cc3)cc2OCc2ccc(C(F)(F)F)cc2)S1`, the IC50 in [1] is 19 µM.

For `O=C1NC(=O)/C(=C/c2ccc(OCc3ccc(F)cc3)cc2OCc2ccccc2)S1`, the IC50 in series [1] turned out to be 9 µM.

Take `Cc1ccc(S(=O)(=O)Oc2ccc(/C=C3\SC(=O)NC3=O)c(OS(=O)(=O)c3ccc(C)cc3)c2)cc1`: the IC50 in [1] was 16 µM.

For the molecule `CC(=O)Nc1ccc(COc2cc(OS(=O)(=O)c3ccc(C)cc3)ccc2/C=C2\SC(=O)NC2=O)cc1`, in series [1], the IC50 was 33 µM.

Turning to `O=C1NC(=O)/C(=C/c2cc(Br)c(OCc3ccc(C(F)(F)F)cc3)cc2OCc2ccc(C(F)(F)F)cc2)S1`, the 50% inhibitory concentration (IC50) in series [1] was found to be 1.4 µM.

In the case of `O=C1NC(=O)/C(=C/c2ccc(OS(=O)(=O)c3ccc(Br)cc3)cc2OCc2ccc(C(F)(F)F)cc2)S1`, the IC50 in [1] worked out at 6 µM.

Turning to `Cc1ccc(S(=O)(=O)Oc2ccc(/C=C3\SC(=O)NC3=O)c(OCc3ccc(NC(=O)c4cccc(C(F)(F)F)c4)cc3)c2)cc1`, the IC50 in [1] is 11 µM.

In the case of `O=C1NC(=O)/C(=C/c2ccc(OCc3ccccc3)cc2OCc2ccc(F)cc2)S1`, the IC50 in series [1] came to 9 µM.

For the molecule `Cc1ccc(S(=O)(=O)Oc2ccc(/C=C3\SC(=O)NC3=O)c(OCc3ccc(C(F)(F)F)cc3)c2)cc1`, the 50% inhibitory concentration (IC50) in series [1] stood at 2.3 µM.

As to `O=C(O)COc1cc(OCc2ccccc2)ccc1/C=C1\SC(=O)NC1=O`, in series [1], the IC50 amounted to 136 µM.

Regarding `O=C1NC(=O)/C(=C/c2ccc(OCc3ccc(F)cc3)cc2OCc2ccc(C(F)(F)F)cc2)S1`, the IC50 in series [1] came to 4 µM.

In the case of `O=C1NC(=O)/C(=C/c2ccc(OCc3ccccc3)cc2OCc2ccc(C(F)(F)F)cc2)S1`, in series [1], the IC50 turned out to be 4 µM.

In the case of `O=C1NC(=O)/C(=C/c2ccc(OCc3ccccn3)cc2OCc2ccc(C(F)(F)F)cc2)S1`, the IC50 in series [1] was found to be 12 µM.

With `O=C1NC(=O)/C(=C/c2ccc(OS(=O)(=O)c3ccc(Br)cc3)cc2OCc2ccc(S(=O)(=O)N3CCOCC3)cc2)S1`, the half-inhibitory concentration (IC50) in series [1] is 14 µM.

Regarding `Cc1ccc(S(=O)(=O)Oc2cc(OCc3cc(C(F)(F)F)cc(C(F)(F)F)c3)c(/C=C3\SC(=O)NC3=O)cc2Br)cc1`, the half-inhibitory concentration (IC50) in [1] is 2 µM.

Turning to `O=C1NC(=O)/C(=C/c2ccc(OCc3ccc(F)cc3)cc2OCc2ccc(F)cc2)S1`, the IC50 in [1] came out at 8 µM.

Regarding `O=C1NC(=O)/C(=C/c2cc(Br)ccc2OCc2cc(C(F)(F)F)cc(C(F)(F)F)c2)S1`, the Activity in [2] is 4 µM; with Mus musculus [4], 2.16 g; with Mus musculus [6], 1.27 g; with Mus musculus [7], 0.42 g; with Mus musculus [8], 125 mg/dL; with Mus musculus [9], 78 mg/dL. Further, the Activity in the series with Mus musculus [10] is on record as 0.22 mM; in the series with Mus musculus [14] it was “Toxic”. Also, the concentration giving a half-maximal response (EC50) in [3] turned out to be 0.87 µM. Moreover, the feed efficiency in the series on Mus musculus [5] was 0.68 g/100 kcal. Also, the outcome in the series on Mus musculus [11] and with Mus musculus [12] was Active. The inhibition result in series [13] is “Active”.

With `O=C1NC(=O)/C(=C/c2ccc(OCc3ccccc3)cc2OCc2ccccc2)S1`, the IC50 in series [1] was 10 µM.

The record behind these values is ChEMBL document CHEMBL1800016, “Novel thiazolidinedione derivatives with anti-obesity effects: dual action as PTP1B inhibitors and PPAR-γ activators” (Bioorg Med Chem Lett, 2010).
